Results published in ChEMBL document CHEMBL3085640, “Synthesis and antimicrobial activity of some novel hydrazide, benzochromenone, dihydropyridine, pyrrole, thiazole and thiophene derivatives” (2013).
Converted amounts (≈) assume the structure as drawn. The source made the active and inactive calls. No cut-off for these calls is given here.

These compounds were tested on Staphylococcus aureus (assay: Antibacterial activity against Staphylococcus aureus MTCC 96 assessed as growth inhibition after 24 hrs by broth microdilution method). Conditions: not given.
Format: functional
Procedure, shortened: (§1)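 MIC by broth microdilution in Müller-Hinton broth. DMSO stocks are diluted in broth to give two-fold serial dilutions, and about 10^6 CFU/mL of bacteria is added per well. Sealed plates are incubated in a humid chamber at 36 °C for 24 h. The MIC is the lowest concentration showing no visible turbidity. Run only for compounds giving zones >10 mm.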

With `C/C(=N\NC(=O)/C(C#N)=C/N(C)C)c1cc2c(ccc3ccccc32)oc1=O` the MIC was “inactive”.
`C/C(=N\NC(=O)c1sc(N)c(C#N)c1N)c1cc2c(ccc3ccccc32)oc1=O` was tested, and the MIC was “inactive”.

Same assay, conditions: MTCC 96, 24 h

In order of falling MIC:
1. COc1ccc(OC)c(-c2c(C#N)c(O)n(/N=C(\C)c3cc4c(ccc5ccccc54)oc3=O)c(=O)c2C#N)c1  250 µg/mL (≈ 469 µM)
2. C/C(=N\n1c(O)c(C#N)c(-c2cccc(O)c2)c(C#N)c1=O)c1cc2c(ccc3ccccc32)oc1=O  250 µg/mL (≈ 512 µM)
3. C/C(=N\NC(=O)/C(C#N)=C/c1ccc(Cl)cc1)c1cc2c(ccc3ccccc32)oc1=O  188 µg/mL (≈ 424 µM)
4. C/C(=N\NC(=O)c1sc(=S)n(-c2ccccc2)c1N)c1cc2c(ccc3ccccc32)oc1=O  125 µg/mL (≈ 257 µM)
5. C/C(=N\NC(=O)/C(C#N)=N/Nc1ccc(C)cc1)c1cc2c(ccc3ccccc32)oc1=O  125 µg/mL (≈ 286 µM)
6. C/C(=N\NC(=O)/C(C#N)=C/c1cccnc1)c1cc2c(ccc3ccccc32)oc1=O  125 µg/mL (≈ 306 µM)
7. C/C(=N\NC(=O)CC#N)c1cc2c(ccc3ccccc32)oc1=O  125 µg/mL (≈ 391 µM)

The compounds below were run on Escherichia coli (assay: Antibacterial activity against Escherichia coli MTCC 443 assessed as growth inhibition after 24 hrs by broth microdilution method). Conditions: not given.
Format: functional
Procedure, shortened: as §1

For `C/C(=N\NC(=O)/C(C#N)=C/N(C)C)c1cc2c(ccc3ccccc32)oc1=O`, the MIC was “inactive”.
For `C/C(=N\NC(=O)c1sc(N)c(C#N)c1N)c1cc2c(ccc3ccccc32)oc1=O`, the MIC was “inactive”.

Same assay, conditions: MTCC 443, 24 h

In order of rising MIC:
1. C/C(=N\NC(=O)c1sc(=S)n(-c2ccccc2)c1N)c1cc2c(ccc3ccccc32)oc1=O  93.7 µg/mL (≈ 193 µM)
2. C/C(=N\n1c(O)c(C#N)c(-c2cccc(O)c2)c(C#N)c1=O)c1cc2c(ccc3ccccc32)oc1=O  125 µg/mL (≈ 256 µM)
3. C/C(=N\NC(=O)/C(C#N)=N/Nc1ccc(C)cc1)c1cc2c(ccc3ccccc32)oc1=O  125 µg/mL (≈ 286 µM)
4. C/C(=N\NC(=O)/C(C#N)=C/c1cccnc1)c1cc2c(ccc3ccccc32)oc1=O  125 µg/mL (≈ 306 µM)
5. C/C(=N\NC(=O)CC#N)c1cc2c(ccc3ccccc32)oc1=O  125 µg/mL (≈ 391 µM)
6. COc1ccc(OC)c(-c2c(C#N)c(O)n(/N=C(\C)c3cc4c(ccc5ccccc54)oc3=O)c(=O)c2C#N)c1  188 µg/mL (≈ 352 µM)
7. C/C(=N\NC(=O)/C(C#N)=C/c1ccc(Cl)cc1)c1cc2c(ccc3ccccc32)oc1=O  250 µg/mL (≈ 566 µM)

Each compound was assayed on Candida albicans (assay: Antifungal activity against Candida albicans assessed as growth inhibition at 1 mg/mL after 48 hrs by […] method). Conditions: read-out: DIZ.
Format: functional
Procedure, shortened: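 Sterile filter-paper discs soaked in a 1 mg/mL DMSO solution of the compound are placed on nutrient agar seeded with about 10^4 CFU/mL of C. albicans, in triplicate. Plates are incubated at 36 °C for 48 h. The read-out is the mean diameter of the inhibition zone in mm, with a DMSO-only control.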

In order of rising zone of inhibition at 1000 µg/mL:
1. C/C(=N\NC(=O)/C(C#N)=C/N(C)C)c1cc2c(ccc3ccccc32)oc1=O  7 mm
2. COc1ccc(OC)c(-c2c(C#N)c(O)n(/N=C(\C)c3cc4c(ccc5ccccc54)oc3=O)c(=O)c2C#N)c1  10 mm
3. C/C(=N\NC(=O)CC#N)c1cc2c(ccc3ccccc32)oc1=O  11 mm
4. C/C(=N\NC(=O)c1sc(=S)n(-c2ccccc2)c1N)c1cc2c(ccc3ccccc32)oc1=O  15 mm
5. C/C(=N\NC(=O)/C(C#N)=C/c1ccc(Cl)cc1)c1cc2c(ccc3ccccc32)oc1=O  17 mm
6. C/C(=N\n1c(O)c(C#N)c(-c2cccc(O)c2)c(C#N)c1=O)c1cc2c(ccc3ccccc32)oc1=O  19 mm
7. C/C(=N\NC(=O)/C(C#N)=C/c1cccnc1)c1cc2c(ccc3ccccc32)oc1=O  19 mm
8. C/C(=N\NC(=O)c1sc(N)c(C#N)c1N)c1cc2c(ccc3ccccc32)oc1=O  20 mm
9. C/C(=N\NC(=O)/C(C#N)=N/Nc1ccc(C)cc1)c1cc2c(ccc3ccccc32)oc1=O  21 mm

These compounds were tested on Escherichia coli (assay: Antibacterial activity against Escherichia coli MTCC 443 assessed as growth inhibition at 1 mg/mL after 24 hrs by […] method). Conditions: not given.
Format: functional
Procedure, shortened: (§2)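 Sterile filter-paper discs soaked in a 1 mg/mL DMSO solution of the compound are placed on nutrient agar seeded with about 10^6 CFU/mL of bacteria, in triplicate. Plates are incubated at 36 °C for 24 h. The read-out is the mean diameter of the inhibition zone in mm. DMSO alone serves as the control.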

In the case of `C/C(=N\NC(=O)/C(C#N)=C/N(C)C)c1cc2c(ccc3ccccc32)oc1=O`, the “growth inhibition (GI)” value is reported as “inactive”.
In the case of `C/C(=N\NC(=O)c1sc(N)c(C#N)c1N)c1cc2c(ccc3ccccc32)oc1=O`, the “growth inhibition (GI)” value is reported as “inactive”.

Same assay, conditions: MTCC 443, 24 h, read-out: DIZ

In order of rising zone of inhibition at 1000 µg/mL:
1. C/C(=N\NC(=O)/C(C#N)=C/c1ccc(Cl)cc1)c1cc2c(ccc3ccccc32)oc1=O  17 mm
2. COc1ccc(OC)c(-c2c(C#N)c(O)n(/N=C(\C)c3cc4c(ccc5ccccc54)oc3=O)c(=O)c2C#N)c1  20 mm
3. C/C(=N\NC(=O)/C(C#N)=C/c1cccnc1)c1cc2c(ccc3ccccc32)oc1=O  23 mm
4. C/C(=N\NC(=O)CC#N)c1cc2c(ccc3ccccc32)oc1=O  23 mm
5. C/C(=N\n1c(O)c(C#N)c(-c2cccc(O)c2)c(C#N)c1=O)c1cc2c(ccc3ccccc32)oc1=O  24 mm
6. C/C(=N\NC(=O)/C(C#N)=N/Nc1ccc(C)cc1)c1cc2c(ccc3ccccc32)oc1=O  24 mm
7. C/C(=N\NC(=O)c1sc(=S)n(-c2ccccc2)c1N)c1cc2c(ccc3ccccc32)oc1=O  27 mm

What follows are compounds tested on Candida albicans (assay: Antifungal activity against Candida albicans assessed as growth inhibition after 48 hrs by broth microdilution method). Conditions: not given.
Format: functional
Procedure, shortened: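 MIC by broth microdilution in Sabouraud liquid medium. DMSO stocks are serially diluted two-fold in broth and inoculated with C. albicans. Sealed plates are incubated in a humid chamber at 36 °C for 48 h. The MIC is the lowest concentration without visible turbidity. Run only for compounds giving zones >10 mm.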

In order of falling MIC:
1. C/C(=N\NC(=O)/C(C#N)=C/N(C)C)c1cc2c(ccc3ccccc32)oc1=O  750 µg/mL (≈ 2000 µM)
2. COc1ccc(OC)c(-c2c(C#N)c(O)n(/N=C(\C)c3cc4c(ccc5ccccc54)oc3=O)c(=O)c2C#N)c1  250 µg/mL (≈ 469 µM)
3. C/C(=N\NC(=O)CC#N)c1cc2c(ccc3ccccc32)oc1=O  250 µg/mL (≈ 783 µM)
4. C/C(=N\n1c(O)c(C#N)c(-c2cccc(O)c2)c(C#N)c1=O)c1cc2c(ccc3ccccc32)oc1=O  188 µg/mL (≈ 384 µM)
5. C/C(=N\NC(=O)c1sc(=S)n(-c2ccccc2)c1N)c1cc2c(ccc3ccccc32)oc1=O  125 µg/mL (≈ 257 µM)
6. C/C(=N\NC(=O)/C(C#N)=C/c1ccc(Cl)cc1)c1cc2c(ccc3ccccc32)oc1=O  125 µg/mL (≈ 283 µM)
7. C/C(=N\NC(=O)/C(C#N)=N/Nc1ccc(C)cc1)c1cc2c(ccc3ccccc32)oc1=O  125 µg/mL (≈ 286 µM)
8. C/C(=N\NC(=O)/C(C#N)=C/c1cccnc1)c1cc2c(ccc3ccccc32)oc1=O  125 µg/mL (≈ 306 µM)
9. C/C(=N\NC(=O)c1sc(N)c(C#N)c1N)c1cc2c(ccc3ccccc32)oc1=O  125 µg/mL (≈ 299 µM)

The compounds below were run on Staphylococcus aureus (assay: Antibacterial activity against Staphylococcus aureus MTCC 96 assessed as growth inhibition at 1 mg/mL after 24 hrs by […] method). Conditions: not given.
Format: functional
Procedure, shortened: as §2

With `C/C(=N\NC(=O)/C(C#N)=C/N(C)C)c1cc2c(ccc3ccccc32)oc1=O` the “growth inhibition (GI)” value was “inactive”.
`C/C(=N\NC(=O)c1sc(N)c(C#N)c1N)c1cc2c(ccc3ccccc32)oc1=O` was tested, and the “growth inhibition (GI)” value was “inactive”.

Same assay, conditions: MTCC 96, 24 h, read-out: DIZ

In order of rising zone of inhibition at 1000 µg/mL:
1. C/C(=N\n1c(O)c(C#N)c(-c2cccc(O)c2)c(C#N)c1=O)c1cc2c(ccc3ccccc32)oc1=O  12 mm
2. COc1ccc(OC)c(-c2c(C#N)c(O)n(/N=C(\C)c3cc4c(ccc5ccccc54)oc3=O)c(=O)c2C#N)c1  13 mm
3. C/C(=N\NC(=O)CC#N)c1cc2c(ccc3ccccc32)oc1=O  21 mm
4. C/C(=N\NC(=O)/C(C#N)=C/c1cccnc1)c1cc2c(ccc3ccccc32)oc1=O  22 mm
5. C/C(=N\NC(=O)/C(C#N)=C/c1ccc(Cl)cc1)c1cc2c(ccc3ccccc32)oc1=O  23 mm
6. C/C(=N\NC(=O)/C(C#N)=N/Nc1ccc(C)cc1)c1cc2c(ccc3ccccc32)oc1=O  24 mm
7. C/C(=N\NC(=O)c1sc(=S)n(-c2ccccc2)c1N)c1cc2c(ccc3ccccc32)oc1=O  26 mm
